This note sets out measurements from ChEMBL document CHEMBL1914326, “Synthesis and anticonvulsant properties of new acetamide derivatives of phthalimide, and its saturated cyclohexane and norbornene analogs” (Eur J Med Chem, 2011).

Activity calls are given as the source filed them. The rule behind the calls is not given here.

Data set [1] deals with Rattus norvegicus. The data set can be described thus: Anticonvulsant activity in po dosed rat assessed as protection against maximal electroshock. The data set is classed as functional. For orientation: Protection in the maximal electroshock model is a classic sign of anticonvulsant action.
Data set [2] has as its system Mus musculus. The data set can be described thus: Anticonvulsant activity in ip dosed CF1 albino mouse assessed as protection against maximal electroshock after 0.5 hrs. The data set is classed as functional. Conditions: read-out: MED. In short, it runs like this:
(§1)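 Male albino CF-1 mice in groups of eight received i.p. doses of 30, 100 and 300 mg/kg, suspended in 0.5% methylcellulose/water. Maximal electroshock seizures were tested at 0.5 and 4 h, with one additional 0.25 h reading at 100 mg/kg. The minimum dose giving protection was recorded. A dash means no activity at 300 mg/kg.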

For data set [3], the system named is Mus musculus. The data set can be described thus: Anticonvulsant activity in ip dosed CF1 albino mouse assessed as protection against subcutaneous pentylenetetrazole-induced after 4 hrs. The class given is functional. Conditions: read-out: MED. In short, it runs like this: (§2)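 Male CF-1 mice in groups of eight were dosed i.p. at 30, 100 or 300 mg/kg in 0.5% methylcellulose/water. At 0.5 and 4 h, pentylenetetrazole 85 mg/kg (CD97 dose) was given s.c. This dose produces clonic seizures lasting at least 5 s. The minimum protective dose was recorded, with a top dose of 300 mg/kg.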

The test system of data set [4] is Mus musculus. The data set can be described thus: Anticonvulsant activity in ip dosed CF1 albino mouse assessed as protection against subcutaneous pentylenetetrazole-induced after 0.5 hrs. The class given is functional. The following applies: read-out: MED. In short, it runs like this:
as §2

In data set [5] the test system is Mus musculus. The data set can be described thus: Neurotoxicity in ip dosed CF1 albino mouse assessed as minimum dose required to cause motor impairment after 0.5 hrs by rotarod test. The data set is classed as toxicity, organism-based. The following applies: in vivo. In short, it runs like this: (§3)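 Acute neurotoxicity was scored on the minimal motor impairment rotorod test in male CF-1 mice. Animals in groups of eight were dosed i.p. at 30, 100 or 300 mg/kg in 0.5% methylcellulose/water and examined at 0.5 and 4 h. Untreated controls keep their balance on the rod for a prolonged time. The minimum dose causing impairment was recorded.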
(In general: In the rotarod test animals must keep their balance on a rotating rod.)

In data set [6] the test system is Mus musculus. The data set can be described thus: Anticonvulsant activity in ip dosed CF1 albino mouse assessed as protection against maximal electroshock after 4 hrs. The class given is functional. Conditions: read-out: MED. The method in brief:
as §1

Data set [7] has as its system Mus musculus. The data set can be described thus: Neurotoxicity in ip dosed CF1 albino mouse assessed as minimum dose required to cause motor impairment after 4 hrs by rotarod test. The data set is classed as toxicity, organism-based. Conditions: in vivo. The method in brief:
as §3

For data set [8], the system named is Mus musculus. The data set can be described thus: Neurotoxicity in CF1 albino mouse assessed as unable to grasp rotarod at 300 mg/kg, ip after 4 hrs by rotarod test. The data set is classed as toxicity, organism-based. Set-up: dose 300 mg/kg, route intraperitoneal. The following applies: in vivo. In short, it runs like this: as §3
Data set [9] deals with Mus musculus. The data set can be described thus: Anticonvulsant activity in CF1 albino mouse assessed as protection against subcutaneous pentylenetetrazole-induced seizures at 300 mg/kg, ip after 4 hrs. The class given is functional, organism-based. Set-up: dose 300 mg/kg. In short, it runs like this:
as §2

The subject of data set [10] is Mus musculus. The data set can be described thus: Neurotoxicity in CF1 albino mouse assessed as unable to grasp rotarod at 300 mg/kg, ip after 0.5 hrs by rotarod test. The class given is toxicity, organism-based. Set-up: dose 300 mg/kg, route intraperitoneal. Conditions: in vivo. In short, it runs like this: as §3
For data set [11], the system named is Mus musculus. The data set can be described thus: Anticonvulsant activity in CF1 albino mouse assessed as protection against subcutaneous pentylenetetrazole-induced seizures at 300 mg/kg, ip after 0.5 hrs. The class given is functional, organism-based. Set-up: dose 300 mg/kg. In short, it runs like this: as §2
For data set [12], the system named is Mus musculus. The data set can be described thus: Anticonvulsant activity in CF1 albino mouse assessed as protection against maximal electroshock at 300 mg/kg, ip after 0.5 hrs. The data set is classed as functional, organism-based. Set-up: dose 300 mg/kg. The method in brief: as §1
Data set [13] deals with Mus musculus. The data set can be described thus: Anticonvulsant activity in CF1 albino mouse assessed as protection against maximal electroshock at 300 mg/kg, ip after 4 hrs. The data set is classed as functional, organism-based. On the set-up: dose 300 mg/kg. The method in brief:
as §1

For data set [14], the system named is Mus musculus. The data set can be described thus: Neurotoxicity in ip dosed CF1 albino mouse assessed as minimum dose required to cause tremors after 0.5 hrs by rotarod test. The following applies: in vivo. The data set is classed as toxicity, organism-based.
Data set [15] has as its system Mus musculus. The data set can be described thus: Neurotoxicity in CF1 albino mouse assessed as motor impairment at 300 mg/kg, ip after 4 hrs by rotarod test. The class given is toxicity, organism-based. Set-up: dose 300 mg/kg, route intraperitoneal. The following applies: in vivo. In short, it runs like this: as §3
For data set [16], the system named is Rattus norvegicus. The data set can be described thus: Anticonvulsant activity in Sprague-Dawley albino rat assessed as protection against maximal electroshock at 30 mg/kg, po after 0.25 hrs. The data set is classed as functional. In short, it runs like this:
(§4)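 Male Sprague-Dawley rats in groups of four received 30 mg/kg p.o. as a suspension in 0.5% methylcellulose/water. Maximal electroshock seizure protection was scored at 0.25, 0.5, 1, 2 and 4 h and reported as rats protected/rats tested.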

The test system of data set [17] is Rattus norvegicus. The data set can be described thus: Neurotoxicity in Sprague-Dawley albino rat assessed as motor impairment at 30 mg/kg, po by rotarod test. The data set is classed as toxicity, organism-based. On the set-up: dose 30 mg/kg, route oral. Conditions: in vivo. The method in brief: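 Male Sprague-Dawley rats in groups of four were given 30 mg/kg orally in 0.5% methylcellulose/water. Motor impairment was then assessed on the standardized minimal motor impairment rotorod test.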

In data set [18] the test system is Rattus norvegicus. The data set can be described thus: Anticonvulsant activity in Sprague-Dawley albino rat assessed as protection against maximal electroshock at 30 mg/kg, po after 0.5 hrs. The data set is classed as functional. The method in brief:
as §4

In data set [19] the test system is Rattus norvegicus. The data set can be described thus: Anticonvulsant activity in Sprague-Dawley albino rat assessed as protection against maximal electroshock at 30 mg/kg, po after 1 hr. The data set is classed as functional. The method in brief:
as §4

In data set [20] the test system is Rattus norvegicus. The data set can be described thus: Anticonvulsant activity in Sprague-Dawley albino rat assessed as protection against maximal electroshock at 30 mg/kg, po after 2 hrs. The data set is classed as functional. The method in brief:
as §4

The test system of data set [21] is Rattus norvegicus. The data set can be described thus: Anticonvulsant activity in Sprague-Dawley albino rat assessed as protection against maximal electroshock at 30 mg/kg, po after 4 hrs. The class given is functional. In short, it runs like this: as §4
In data set [22] the test system is Mus musculus. The data set can be described thus: Anticonvulsant activity in CF1 albino mouse assessed as protection against maximal electroshock at 100 mg/kg, ip after 0.25 hrs. The class given is functional, organism-based. On the set-up: dose 100 mg/kg. In short, it runs like this: as §1
The subject of data set [23] is Mus musculus. The data set can be described thus: Neurotoxicity in CF1 albino mouse assessed as motor impairment at 300 mg/kg, ip after 0.5 hrs by rotarod test. The following applies: in vivo. The data set is classed as toxicity, organism-based. On the set-up: dose 300 mg/kg, route intraperitoneal. In short, it runs like this:
as §3

For `O=C1CC2(CCc3ccccc3C2)C(=O)N1CN1CCN(c2cccc(C(F)(F)F)c2)CC1` (stereo not drawn), the ED50 in data set [1] amounted to 9 mg/kg.

Consider `Nc1ccc(N2C(=O)c3ccccc3C2=O)c(Cl)c1`, for which the ED50 in [1] was 5.7 mg/kg.

On to `NC(=O)N1c2ccccc2C=Cc2ccccc21` [CARBAMAZEPINE], for which the minimal effective dose in data set [2] was 30 mg/kg; in [3], 300 mg/kg; in data set [4], 100 mg/kg; in data set [6] it was 100 mg/kg. For the same compound, the results for the MTC in [5] and in data set [7] were 100 mg/kg and 300 mg/kg, respectively.

As to `O=C(CN1C(=O)c2ccccc2C1=O)N1CCOCC1`, the minimal effective dose in data set [2] and in data set [6] was 100 mg/kg throughout. The Activity result in data set [8] and in data set [10] was “Toxic” each time. Besides, the result in data set [9] and in data set [11] was inactive.

For the compound `O=C(CN1C(=O)C2CCCCC2C1=O)N1CCN(c2cccc(Cl)c2Cl)CC1` (stereo not drawn), the result in [9], in data set [12], in data set [11] and in [13] was inactive. The figures for the Activity entry in data set [14] and in data set [15] were “Toxic” and “Non-toxic”, respectively.

In the case of `O=C(CN1C(=O)c2ccccc2C1=O)N1CCN(c2ccc(F)cc2)CC1`, the minimal effective dose in data set [2] worked out at 30 mg/kg; in data set [3] it was 300 mg/kg; in [4], 300 mg/kg; in data set [6], 100 mg/kg. Further, the Activity is recorded as 25% in data set [16]; “Non-toxic” in data set [17]; 50% in data set [18]; 50% in [19]; 100% in [20]; 100% in data set [21]. The MTC in [5] and in [7] was 300 mg/kg throughout.

Turning to `O=C(CN1C(=O)C2C3C=CC(C3)C2C1=O)N1CCN(c2ccc(F)cc2)CC1` (stereo not drawn), the minimal effective dose in data set [2] and in [6] was 100 mg/kg in each case. In addition, the Activity entry in [8] is given as “Toxic”. Besides, the result in data set [9] and in data set [11] was inactive. Besides, the MTC in data set [5] amounted to 300 mg/kg.

Take `O=C1NC(=O)C(c2ccccc2)(c2ccccc2)N1` [PHENYTOIN]: the minimal effective dose in data set [2] and in [6] was 30 mg/kg each time. Moreover, the Activity in data set [16] is reported as 25%; in [17], “Non-toxic”; in data set [18], 100%; in data set [19], 75%; in [20], 75%; in data set [21], 75%. Further, the result in data set [9] and in data set [11] was inactive. Also, the MTC in [5] and in data set [7] was 100 mg/kg in each case.

On to `O=C(CN1C(=O)C2CCCCC2C1=O)N1CCN(c2ccc(F)cc2)CC1` (stereo not drawn), for which the minimal effective dose in data set [2] and in [6] was 300 mg/kg each time. In addition, the Activity was 0% in data set [16]; “Non-toxic” in data set [17]; 50% in data set [18]; “Non-toxic” in [23]; 25% in data set [19]; 0% in data set [20]. Further, the Activity in data set [21] is on record as 0%; in data set [15] it was “Non-toxic”. Besides, the result in data set [9] and in [11] was inactive. The outcome in data set [22] was Active.

For orientation: ED50 means the midpoint of the dose-response relation.
